# Reference: ChEMBL document CHEMBL1649574, “Prevalence and characterization of heterogeneous vancomycin-intermediate Staphylococcus aureus isolates from 14 cities in China” (2009)
# Assays:
# Assay type in all cases: functional
# Staphylococcus aureus [1] = test: Antimicrobial activity against SCCmec type II vancomycin-intermediate Staphylococcus aureus isolate 4sy32 by agar dilution method
# Summary of the method: (§1)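 Agar-dilution MICs were measured on a subset of 200 blood MRSA isolates from China. Agents: oxacillin, rifampin, gentamicin, levofloxacin, erythromycin, vancomycin, teicoplanin, tigecycline, ceftobiprole and linezolid. Phenotype came from the PAP-AUC ratio of each isolate to S. aureus Mu3 (VSSA <0.9; hVISA 0.9 to 1.3; VISA ≥1.3), read on BHI agar with 0 to 8.0 mg/liter vancomycin after 48 h at 35°C.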
# Staphylococcus aureus [2] = test: Antimicrobial activity against SCCmec type II vancomycin-intermediate Staphylococcus aureus isolate 4sy39 by agar dilution method; summary of the method: as §1
# Staphylococcus aureus [3] = test: Antimicrobial activity against heterogeneous vancomycin-intermediate Staphylococcus aureus by agar dilution method; summary of the method: as §1
# Staphylococcus aureus [4] = test: Antimicrobial activity against vancomycin-intermediate Staphylococcus aureus by agar dilution method; summary of the method: as §1
# Staphylococcus aureus [5] = test: Antimicrobial activity against heterogeneous vancomycin-intermediate Staphylococcus aureus assessed as intermediate isolates by agar dilution method
# Summary of the method: (§2)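 MICs by agar dilution for all 200 MRSA blood isolates (oxacillin, rifampin, gentamicin, levofloxacin, erythromycin, vancomycin, teicoplanin, tigecycline, ceftobiprole, linezolid). Isolates were grouped by PAP-AUC ratio against S. aureus Mu3: below 0.9 VSSA, 0.9 to 1.3 hVISA, 1.3 or more VISA.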
# Staphylococcus aureus [6] = test: Antimicrobial activity against heterogeneous vancomycin-intermediate Staphylococcus aureus assessed as susceptible isolates by agar dilution method; summary of the method: as §2
# Staphylococcus aureus [7] = test: Antimicrobial activity against heterogeneous vancomycin-intermediate Staphylococcus aureus assessed as growth inhibition at 0.25 times MIC; design: scale not given: the % may be the effect or the level left
# Staphylococcus aureus [8] = test: Antimicrobial activity against heterogeneous vancomycin-intermediate Staphylococcus aureus assessed as growth inhibition at 0.125 times MIC; design: scale not given: the % may be the effect or the level left
# Staphylococcus aureus [9] = test: Antimicrobial activity against vancomycin-susceptible Staphylococcus aureus by agar dilution method; summary of the method: as §1
# Staphylococcus aureus [10] = test: Antimicrobial activity against heterogeneous vancomycin-susceptible Staphylococcus aureus assessed as intermediate isolates by agar dilution method
# Staphylococcus aureus [11] = test: Antimicrobial activity against heterogeneous vancomycin-susceptible Staphylococcus aureus assessed as susceptible isolates by agar dilution method; summary of the method: as §2
# Staphylococcus aureus [12] = test: Antimicrobial activity against heterogeneous vancomycin-intermediate Staphylococcus aureus assessed as growth inhibition at 0.5 times MIC; design: scale not given: the % may be the effect or the level left
# Staphylococcus aureus [13] = test: Antimicrobial activity against heterogeneous vancomycin-intermediate Staphylococcus aureus assessed as growth inhibition at MIC; design: scale not given: the % may be the effect or the level left
# Staphylococcus aureus [14] = test: Antimicrobial activity against heterogeneous vancomycin-intermediate Staphylococcus aureus assessed as growth inhibition at 2 times MIC; design: scale not given: the % may be the effect or the level left
# Staphylococcus aureus [15] = test: Antimicrobial activity against heterogeneous vancomycin-intermediate Staphylococcus aureus assessed as growth inhibition at 4 times MIC; design: scale not given: the % may be the effect or the level left
# Staphylococcus aureus [16] = test: Antimicrobial activity against heterogeneous vancomycin-intermediate Staphylococcus aureus assessed as growth inhibition at 16 times MIC; design: scale not given: the % may be the effect or the level left
# Staphylococcus aureus [17] = test: Antimicrobial activity against vancomycin-susceptible Staphylococcus aureus assessed as growth inhibition at 0.125 times MIC; design: scale not given: the % may be the effect or the level left
# Staphylococcus aureus [18] = test: Antimicrobial activity against vancomycin-susceptible Staphylococcus aureus assessed as growth inhibition at 0.25 times MIC; design: scale not given: the % may be the effect or the level left
# Staphylococcus aureus [19] = test: Antimicrobial activity against vancomycin-susceptible Staphylococcus aureus assessed as growth inhibition at 0.5 times MIC; design: scale not given: the % may be the effect or the level left
# Staphylococcus aureus [20] = test: Antimicrobial activity against vancomycin-susceptible Staphylococcus aureus assessed as growth inhibition at MIC; design: scale not given: the % may be the effect or the level left
# Staphylococcus aureus [21] = test: Antimicrobial activity against vancomycin-susceptible Staphylococcus aureus assessed as growth inhibition at 2 times MIC; design: scale not given: the % may be the effect or the level left
# Staphylococcus aureus [22] = test: Antimicrobial activity against vancomycin-susceptible Staphylococcus aureus assessed as growth inhibition at 4 times MIC; design: scale not given: the % may be the effect or the level left
# Staphylococcus aureus [23] = test: Antimicrobial activity against vancomycin-susceptible Staphylococcus aureus assessed as growth inhibition at 16 times MIC; design: scale not given: the % may be the effect or the level left
# Staphylococcus aureus [24] = test: Antimicrobial activity against SCCmec type III vancomycin-intermediate Staphylococcus aureus isolate 5zjsau3 by agar dilution method; summary of the method: as §1
# Staphylococcus aureus [25] = test: Antimicrobial activity against SCCmec type II vancomycin-intermediate Staphylococcus aureus isolate sh06024 by agar dilution method; summary of the method: as §1
# Staphylococcus aureus [26] = test: Antimicrobial activity against SCCmec type III vancomycin-intermediate Staphylococcus aureus isolate gz06040 by agar dilution method; summary of the method: as §1
# Staphylococcus aureus [27] = test: Antimicrobial activity against SCCmec type II vancomycin-intermediate Staphylococcus aureus isolate 6zjsau7 by agar dilution method; summary of the method: as §1
# Staphylococcus aureus [28] = test: Antimicrobial activity against SCCmec type III vancomycin-intermediate Staphylococcus aureus isolate bd4768 by agar dilution method; summary of the method: as §1
# Staphylococcus aureus [29] = test: Antimicrobial activity against SCCmec type II vancomycin-intermediate Staphylococcus aureus isolate b2k4781 by agar dilution method; summary of the method: as §1
# Staphylococcus aureus [30] = test: Antimicrobial activity against SCCmec type III vancomycin-intermediate Staphylococcus aureus isolate b3k2345 by agar dilution method; summary of the method: as §1
# Staphylococcus aureus [31] = test: Antimicrobial activity against SCCmec type III vancomycin-intermediate Staphylococcus aureus isolate b2k3421 by agar dilution method; summary of the method: as §1
# Staphylococcus aureus [32] = test: Antimicrobial activity against SCCmec type III vancomycin-intermediate Staphylococcus aureus isolate b3k5923 by agar dilution method; summary of the method: as §1
# Staphylococcus aureus [33] = test: Antimicrobial activity against SCCmec type III vancomycin-intermediate Staphylococcus aureus isolate b4k6307 by agar dilution method; summary of the method: as §1
# Staphylococcus aureus [34] = test: Antimicrobial activity against SCCmec type III vancomycin-intermediate Staphylococcus aureus isolate b5k3529 by agar dilution method; summary of the method: as §1
# Staphylococcus aureus [35] = test: Antimicrobial activity against SCCmec type III vancomycin-intermediate Staphylococcus aureus isolate b5k3578 by agar dilution method; summary of the method: as §1
# Staphylococcus aureus [36] = test: Antimicrobial activity against SCCmec type III vancomycin-intermediate Staphylococcus aureus isolate b6k1642 by agar dilution method; summary of the method: as §1
# Staphylococcus aureus [37] = test: Antimicrobial activity against SCCmec type III vancomycin-intermediate Staphylococcus aureus isolate b6k7974 by agar dilution method; summary of the method: as §1
# Staphylococcus aureus [38] = test: Antimicrobial activity against SCCmec type IV vancomycin-intermediate Staphylococcus aureus isolate 06b41 by agar dilution method; summary of the method: as §1
# Staphylococcus aureus [39] = test: Antimicrobial activity against SCCmec type II vancomycin-intermediate Staphylococcus aureus isolate 07b63 by agar dilution method; summary of the method: as §1
# Staphylococcus aureus [40] = test: Antimicrobial activity against SCCmec type III vancomycin-intermediate Staphylococcus aureus isolate 15b52 by agar dilution method; summary of the method: as §1
# Staphylococcus aureus [41] = test: Antimicrobial activity against SCCmec type III vancomycin-intermediate Staphylococcus aureus isolate zj07028 by agar dilution method; summary of the method: as §1
# Staphylococcus aureus [42] = test: Antimicrobial activity against SCCmec type III vancomycin-intermediate Staphylococcus aureus isolate xa07029 by agar dilution method; summary of the method: as §1
# Staphylococcus aureus [43] = test: Antimicrobial activity against SCCmec type III vancomycin-intermediate Staphylococcus aureus isolate gz07030 by agar dilution method; summary of the method: as §1
# Staphylococcus aureus [44] = test: Antimicrobial activity against SCCmec type III vancomycin-intermediate Staphylococcus aureus isolate gs07022 by agar dilution method; summary of the method: as §1
# Staphylococcus aureus [45] = test: Antimicrobial activity against SCCmec type III vancomycin-intermediate Staphylococcus aureus isolate gz06051 by agar dilution method; summary of the method: as §1
# Staphylococcus aureus [46] = test: Antimicrobial activity against SCCmec type III vancomycin-intermediate Staphylococcus aureus isolate 13b16 by agar dilution method; summary of the method: as §1
# Staphylococcus aureus [47] = test: Antimicrobial activity against SCCmec type III vancomycin-intermediate Staphylococcus aureus isolate 11b091 by agar dilution method; summary of the method: as §1
# Staphylococcus aureus [48] = test: Antimicrobial activity against SCCmec type III vancomycin-intermediate Staphylococcus aureus isolate sh07043 by agar dilution method; summary of the method: as §1
smiles,measurement,setting,value
CC(=O)NC[C@H]1CN(c2ccc(N3CCOCC3)c(F)c2)C(=O)O1 [LINEZOLID],MIC,Staphylococcus aureus [1],1 µg/mL
same,MIC,Staphylococcus aureus [2],1 µg/mL
same,MIC50,Staphylococcus aureus [3],1 µg/mL
same,MIC90,Staphylococcus aureus [3],2 µg/mL
same,MIC,Staphylococcus aureus [4],1 µg/mL
same,Activity,Staphylococcus aureus [5],0%
same,Activity,Staphylococcus aureus [6],100%
same,Activity,Staphylococcus aureus [7],0%
same,Activity,Staphylococcus aureus [8],0%
same,MIC50,Staphylococcus aureus [9],1 µg/mL
same,MIC90,Staphylococcus aureus [9],2 µg/mL
same,Activity,Staphylococcus aureus [10],0%
same,Activity,Staphylococcus aureus [11],100%
same,Activity,Staphylococcus aureus [12],33.3%
same,Activity,Staphylococcus aureus [13],85.2%
same,Activity,Staphylococcus aureus [14],100%
same,Activity,Staphylococcus aureus [15],100%
same,Activity,Staphylococcus aureus [16],100%
same,Activity,Staphylococcus aureus [17],0.58%
same,Activity,Staphylococcus aureus [18],1.16%
same,Activity,Staphylococcus aureus [19],31.2%
same,Activity,Staphylococcus aureus [20],82.7%
same,Activity,Staphylococcus aureus [21],100%
same,Activity,Staphylococcus aureus [22],100%
same,Activity,Staphylococcus aureus [23],100%
same,MIC,Staphylococcus aureus [24],1 µg/mL
same,MIC,Staphylococcus aureus [25],0.5 µg/mL
same,MIC,Staphylococcus aureus [26],1 µg/mL
same,MIC,Staphylococcus aureus [27],1 µg/mL
same,MIC,Staphylococcus aureus [28],1 µg/mL
same,MIC,Staphylococcus aureus [29],0.5 µg/mL
same,MIC,Staphylococcus aureus [30],0.5 µg/mL
same,MIC,Staphylococcus aureus [31],0.5 µg/mL
same,MIC,Staphylococcus aureus [32],0.5 µg/mL
same,MIC,Staphylococcus aureus [33],0.5 µg/mL
same,MIC,Staphylococcus aureus [34],0.5 µg/mL
same,MIC,Staphylococcus aureus [35],0.5 µg/mL
same,MIC,Staphylococcus aureus [36],1 µg/mL
same,MIC,Staphylococcus aureus [37],1 µg/mL
same,MIC,Staphylococcus aureus [38],1 µg/mL
same,MIC,Staphylococcus aureus [39],1 µg/mL
same,MIC,Staphylococcus aureus [40],0.5 µg/mL
same,MIC,Staphylococcus aureus [41],1 µg/mL
same,MIC,Staphylococcus aureus [42],1 µg/mL
same,MIC,Staphylococcus aureus [43],1 µg/mL
same,MIC,Staphylococcus aureus [44],1 µg/mL
CN(C)c1cc(NC(=O)CNC(C)(C)C)c(O)c2c1C[C@H]1C[C@H]3[C@H](N(C)C)C(O)=C(C(N)=O)C(=O)[C@@]3(O)C(O)=C1C2=O [TIGECYCLINE],MIC,Staphylococcus aureus [1],0.25 µg/mL
same,MIC,Staphylococcus aureus [2],0.25 µg/mL
same,MIC50,Staphylococcus aureus [3],0.25 µg/mL
same,MIC90,Staphylococcus aureus [3],0.25 µg/mL
same,MIC,Staphylococcus aureus [4],0.25 µg/mL
same,Activity,Staphylococcus aureus [5],0%
same,Activity,Staphylococcus aureus [6],100%
same,Activity,Staphylococcus aureus [7],92.6%
same,Activity,Staphylococcus aureus [8],44.4%
same,MIC50,Staphylococcus aureus [9],0.125 µg/mL
same,MIC90,Staphylococcus aureus [9],0.25 µg/mL
same,Activity,Staphylococcus aureus [10],0%
same,Activity,Staphylococcus aureus [11],100%
same,Activity,Staphylococcus aureus [12],100%
same,Activity,Staphylococcus aureus [13],100%
same,Activity,Staphylococcus aureus [14],100%
same,Activity,Staphylococcus aureus [15],100%
same,Activity,Staphylococcus aureus [16],100%
same,Activity,Staphylococcus aureus [17],54.3%
same,Activity,Staphylococcus aureus [18],90.2%
same,Activity,Staphylococcus aureus [19],100%
same,Activity,Staphylococcus aureus [20],100%
same,Activity,Staphylococcus aureus [21],100%
same,Activity,Staphylococcus aureus [22],100%
same,Activity,Staphylococcus aureus [23],100%
same,MIC,Staphylococcus aureus [24],0.25 µg/mL
same,MIC,Staphylococcus aureus [25],0.125 µg/mL
same,MIC,Staphylococcus aureus [26],0.125 µg/mL
same,MIC,Staphylococcus aureus [45],0.25 µg/mL
same,MIC,Staphylococcus aureus [27],0.25 µg/mL
same,MIC,Staphylococcus aureus [28],0.125 µg/mL
same,MIC,Staphylococcus aureus [29],0.125 µg/mL
same,MIC,Staphylococcus aureus [30],0.064 µg/mL
same,MIC,Staphylococcus aureus [31],0.125 µg/mL
same,MIC,Staphylococcus aureus [32],0.032 µg/mL
same,MIC,Staphylococcus aureus [33],0.064 µg/mL
same,MIC,Staphylococcus aureus [34],0.125 µg/mL
same,MIC,Staphylococcus aureus [35],0.25 µg/mL
same,MIC,Staphylococcus aureus [36],0.25 µg/mL
same,MIC,Staphylococcus aureus [37],0.25 µg/mL
same,MIC,Staphylococcus aureus [38],0.25 µg/mL
same,MIC,Staphylococcus aureus [46],0.125 µg/mL
same,MIC,Staphylococcus aureus [47],0.125 µg/mL
same,MIC,Staphylococcus aureus [39],0.5 µg/mL
same,MIC,Staphylococcus aureus [40],0.25 µg/mL
same,MIC,Staphylococcus aureus [41],0.5 µg/mL
same,MIC,Staphylococcus aureus [48],0.25 µg/mL
same,MIC,Staphylococcus aureus [42],0.25 µg/mL
same,MIC,Staphylococcus aureus [43],0.125 µg/mL
same,MIC,Staphylococcus aureus [44],0.25 µg/mL
